# According to ChEMBL document CHEMBL1157903, “Synthesis and structure-activity relationships of 2-aryl-4-oxazolylmethoxy benzylglycines and 2-aryl-4-thiazolylmethoxy benzylglycines as novel, potent PPARalpha selective activators- PPARalpha and PPARgamma selectivity modulation” (Bioorg Med Chem Lett, 2010):
# System: not listed separately
# Experiment: Agonist activity at hamster PPARalpha
# Type: functional, Cricetulus griseus
# Details: not given
row,Structure (SMILES),EC50 [nM]
1,COC(=O)N(CC(=O)O)Cc1cccc(OCc2coc(-c3ccc(Cl)cc3)n2)c1,979
2,COc1cccc(OC(=O)N(CC(=O)O)[C@@H](C)c2cccc(OCc3coc(-c4ccc(Cl)cc4)n3)c2)c1,66
3,COC(=O)N(CC(=O)O)Cc1cccc(OCc2csc(-c3ccc(C(F)(F)F)cc3)n2)c1,811

# Target: T1, Peroxisome proliferator-activated receptor alpha (Homo sapiens, UniProt Q07869)
# T1 sequence (Q07869 whole entry): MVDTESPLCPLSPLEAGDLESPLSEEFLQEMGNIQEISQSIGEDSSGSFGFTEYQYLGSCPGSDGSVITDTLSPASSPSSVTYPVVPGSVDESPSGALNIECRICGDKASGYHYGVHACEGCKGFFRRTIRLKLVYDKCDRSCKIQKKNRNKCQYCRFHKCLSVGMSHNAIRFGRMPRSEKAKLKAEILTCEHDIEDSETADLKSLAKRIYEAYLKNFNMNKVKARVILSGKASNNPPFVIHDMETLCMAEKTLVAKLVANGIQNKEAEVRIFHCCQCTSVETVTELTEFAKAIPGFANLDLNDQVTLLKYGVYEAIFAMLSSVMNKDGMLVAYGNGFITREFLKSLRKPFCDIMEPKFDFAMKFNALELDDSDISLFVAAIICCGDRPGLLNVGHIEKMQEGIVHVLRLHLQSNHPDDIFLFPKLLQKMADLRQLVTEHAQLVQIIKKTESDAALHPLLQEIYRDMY
# Experiment: Agonist activity against human Gal4-fussed PPARalpha in HEK293 cells by luciferase reporter gene assay
# Type: functional, cell-based
# Details: not given
# Outline: (§1)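 Transactivation assay in HEK293 cells with a luciferase reporter. After cell lysis, luciferin is added and luminescence is read. EC50 is the ligand concentration giving half-maximal fold induction. Maximal efficacy is expressed as % of standards, with fenofibrate at 100 µM = 100% for PPARα and rosiglitazone at 1 µM = 100% for PPARγ. Data are normalized to known agonists at 1 µM.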
row,Structure (SMILES),EC50 [nM]
1,COC(=O)N(CC(=O)O)Cc1cccc(OCc2coc(-c3ccc(C(F)(F)F)cc3)n2)c1,68
2,COC(=O)N(CC(=O)O)Cc1cccc(OCc2csc(-c3ccc(C(F)(F)F)cc3)n2)c1,46.6

# Continued by falling EC50, values first:
row,EC50 [nM],Structure (SMILES)
1,395,COC(=O)N(CC(=O)O)Cc1cccc(OCc2coc(-c3ccc(F)c(Cl)c3)n2)c1
2,64,COC(=O)N(CC(=O)O)Cc1cccc(OCc2coc(-c3ccc(Cl)cc3)n2)c1
3,13,COc1cccc(OC(=O)N(CC(=O)O)[C@@H](C)c2cccc(OCc3coc(-c4ccc(Cl)cc4)n3)c2)c1

# Target: T2, Peroxisome proliferator-activated receptor alpha (Homo sapiens) (UniProt Q07869)
# T2 sequence (whole entry): T1 sequence (Q07869 whole entry)
# Experiment: Agonist activity against human Gal4-fussed PPARalpha by luciferase reporter gene assay relative to finofibrate
# Type: functional
# Details: not given
# Outline: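 Gal4-fused human PPARα transactivation in HEK293 cells with a luciferase reporter, read as luminescence after cell lysis and luciferin addition. EC50 is the ligand concentration (µM) giving half-maximal fold induction. Maximal efficacy is expressed as a percentage of fenofibrate at 100 µM (set as 100%). Intrinsic activity is the response at 1 µM as a percentage of the standard at 1 µM.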
row,Structure (SMILES),Emax [%]
1,COC(=O)N(CC(=O)O)Cc1cccc(OCc2coc(-c3ccc(C(F)(F)F)cc3)n2)c1,74
2,COC(=O)N(CC(=O)O)Cc1cccc(OCc2csc(-c3ccc(C(F)(F)F)cc3)n2)c1,73

# Other lines, results leading:
row,Emax [%],Structure (SMILES)
1,97,COC(=O)N(CC(=O)O)Cc1cccc(OCc2coc(-c3ccc(F)c(Cl)c3)n2)c1
2,78,COC(=O)N(CC(=O)O)Cc1cccc(OCc2coc(-c3ccc(Cl)cc3)n2)c1
3,69,COc1cccc(OC(=O)N(CC(=O)O)[C@@H](C)c2cccc(OCc3coc(-c4ccc(Cl)cc4)n3)c2)c1

# Target: T3, Peroxisome proliferator-activated receptor gamma (Homo sapiens, UniProt P37231)
# T3 sequence (P37231 whole entry): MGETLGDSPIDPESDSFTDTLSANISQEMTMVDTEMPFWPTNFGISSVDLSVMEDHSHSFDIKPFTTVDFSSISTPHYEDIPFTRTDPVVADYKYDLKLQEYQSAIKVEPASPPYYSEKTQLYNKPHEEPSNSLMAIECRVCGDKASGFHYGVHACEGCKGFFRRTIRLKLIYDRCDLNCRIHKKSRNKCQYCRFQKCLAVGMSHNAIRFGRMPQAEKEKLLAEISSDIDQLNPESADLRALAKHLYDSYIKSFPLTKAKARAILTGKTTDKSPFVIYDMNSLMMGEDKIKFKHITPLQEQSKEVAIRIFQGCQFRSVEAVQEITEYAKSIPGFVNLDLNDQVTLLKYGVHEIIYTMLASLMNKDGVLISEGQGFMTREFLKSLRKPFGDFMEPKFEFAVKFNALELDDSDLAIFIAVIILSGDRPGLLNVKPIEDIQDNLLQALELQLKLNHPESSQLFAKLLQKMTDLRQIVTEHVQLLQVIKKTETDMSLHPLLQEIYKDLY
# Experiment: Agonist activity against human Gal4-fussed PPARgamma in HEK293 cells by luciferase reporter gene assay
# Type: functional, cell-based
# Details: not given
# Outline: as §1
row,Structure (SMILES),EC50 [µM]
1,COC(=O)N(CC(=O)O)Cc1cccc(OCc2coc(-c3ccc(C(F)(F)F)cc3)n2)c1,4.81
2,COC(=O)N(CC(=O)O)Cc1cccc(OCc2csc(-c3ccc(C(F)(F)F)cc3)n2)c1,3.44

# Second part, the compound after the results:
row,EC50 [µM],Structure (SMILES)
1,6.39,COC(=O)N(CC(=O)O)Cc1cccc(OCc2coc(-c3ccc(F)c(Cl)c3)n2)c1
2,9.19,COC(=O)N(CC(=O)O)Cc1cccc(OCc2coc(-c3ccc(Cl)cc3)n2)c1
3,0.772,COc1cccc(OC(=O)N(CC(=O)O)[C@@H](C)c2cccc(OCc3coc(-c4ccc(Cl)cc4)n3)c2)c1

# System: Hamster
# Experiment: Antidyslipidemic activity in hamster assessed as decrease in HDL level at 10 mg/kg, po
# Type: functional, Cricetinae
# Design: scale not given: the % may be the effect or the level left
# Details: not given
# Outline: (§2)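 Hamsters kept on high-fat diet for 2 weeks, then dosed 10 mg/kg by oral gavage once daily for 21 days (n = 8). Vehicle: 5% cremophor, 10% NMP, 5% EtOH, 80% water. HDL-c and TG measured at study end. Statistics by Dunnett test, p < 0.05.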
row,Structure (SMILES),Activity [%]
1,COC(=O)N(CC(=O)O)Cc1cccc(OCc2coc(-c3ccc(Cl)cc3)n2)c1,44
2,COc1cccc(OC(=O)N(CC(=O)O)[C@@H](C)c2cccc(OCc3coc(-c4ccc(Cl)cc4)n3)c2)c1,39
3,COC(=O)N(CC(=O)O)Cc1cccc(OCc2csc(-c3ccc(C(F)(F)F)cc3)n2)c1,52

# System: Hamster
# Experiment: Antidyslipidemic activity in hamster assessed as decrease in triglyceride level at 10 mg/kg, po
# Type: functional, Cricetinae
# Design: scale not given: the % may be the effect or the level left
# Details: not given
# Outline: as §2
row,Structure (SMILES),Activity [%]
1,COC(=O)N(CC(=O)O)Cc1cccc(OCc2coc(-c3ccc(Cl)cc3)n2)c1,84
2,COc1cccc(OC(=O)N(CC(=O)O)[C@@H](C)c2cccc(OCc3coc(-c4ccc(Cl)cc4)n3)c2)c1,49
3,COC(=O)N(CC(=O)O)Cc1cccc(OCc2csc(-c3ccc(C(F)(F)F)cc3)n2)c1,72

# System: not listed separately
# Experiment: Drug level in hamster liver at 10 mg/kg, po
# Type: ADME, organism-based
# Design: dose 10 mg/kg, route oral
# Details: cricetinae, in vivo, read-out: Drug uptake
# Outline: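 High-fat-fed hamsters (2 weeks on diet), 10 mg/kg po once daily for 21 days (n = 8). Vehicle: 5% cremophor/10% NMP/5% EtOH/80% water. Liver drug level taken 1 h post-dose in the fed state.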
row,Structure (SMILES),concentration [µM]
1,COC(=O)N(CC(=O)O)Cc1cccc(OCc2coc(-c3ccc(Cl)cc3)n2)c1,83.8
2,COC(=O)N(CC(=O)O)Cc1cccc(OCc2csc(-c3ccc(C(F)(F)F)cc3)n2)c1,86.8

# System: not listed separately
# Experiment: Drug level in hamster plasma at 10 mg/kg, po
# Type: ADME, organism-based
# Design: dose 10 mg/kg, route oral
# Details: cricetinae, in vivo, read-out: Drug uptake
# Outline: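 High-fat-fed hamsters (2 weeks on diet), 10 mg/kg po once daily for 21 days (n = 8). Vehicle: 5% cremophor/10% NMP/5% EtOH/80% water. Plasma drug level taken in the fasted state at 18 h post-dose.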
row,Structure (SMILES),concentration [µM]
1,COC(=O)N(CC(=O)O)Cc1cccc(OCc2coc(-c3ccc(Cl)cc3)n2)c1,72.9

# System: not listed separately
# Experiment: Volume of distribution at steady state Sprague-Dawley rat at 5 mg/kg, iv and 10 mg/kg, po
# Type: ADME, organism-based
# Details: in vivo, read-out: Vdss
# Outline: (§3)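 Male Sprague-Dawley rats (n = 2) given 5 mg/kg IV and 10 mg/kg PO. Vehicle: 10% NMP, 20% PEG-400, 70% potassium phosphate buffer.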
row,Structure (SMILES),Vd [L/kg]
1,COC(=O)N(CC(=O)O)Cc1cccc(OCc2coc(-c3ccc(Cl)cc3)n2)c1,0.2
2,COC(=O)N(CC(=O)O)Cc1cccc(OCc2csc(-c3ccc(C(F)(F)F)cc3)n2)c1,0.3

# System: not listed separately
# Experiment: Clearance in Sprague-Dawley rat at 5 mg/kg, iv and 10 mg/kg, po
# Type: ADME, organism-based
# Details: in vivo
# Outline: as §3
row,Structure (SMILES),clearance [mL/min/kg]
1,COC(=O)N(CC(=O)O)Cc1cccc(OCc2coc(-c3ccc(Cl)cc3)n2)c1,0.7
2,COC(=O)N(CC(=O)O)Cc1cccc(OCc2csc(-c3ccc(C(F)(F)F)cc3)n2)c1,0.5

# System: not listed separately
# Experiment: Half life in Sprague-Dawley rat at 5 mg/kg, iv and 10 mg/kg, po
# Type: ADME, organism-based
# Details: in vivo
# Outline: as §3
row,Structure (SMILES),half-life [min]
1,COC(=O)N(CC(=O)O)Cc1cccc(OCc2coc(-c3ccc(Cl)cc3)n2)c1,276
2,COC(=O)N(CC(=O)O)Cc1cccc(OCc2csc(-c3ccc(C(F)(F)F)cc3)n2)c1,474

# System: not listed separately
# Experiment: Mean retention time in Sprague-Dawley rat at 5 mg/kg, iv and 10 mg/kg, po
# Type: ADME, organism-based
# Details: in vivo
# Outline: as §3
row,Structure (SMILES),MRT [h]
1,COC(=O)N(CC(=O)O)Cc1cccc(OCc2coc(-c3ccc(Cl)cc3)n2)c1,10.7
2,COC(=O)N(CC(=O)O)Cc1cccc(OCc2csc(-c3ccc(C(F)(F)F)cc3)n2)c1,6

# System: not listed separately
# Experiment: Oral bioavailability in Sprague-Dawley rat at 10 mg/kg
# Type: ADME, organism-based
# Details: in vivo
# Outline: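 Male Sprague-Dawley rats (n = 2). Oral dose 10 mg/kg, with 5 mg/kg IV for comparison. Vehicle: 10% NMP, 20% PEG-400, 70% potassium phosphate buffer.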
row,Structure (SMILES),bioavailability [%]
1,COC(=O)N(CC(=O)O)Cc1cccc(OCc2coc(-c3ccc(Cl)cc3)n2)c1,75
2,COC(=O)N(CC(=O)O)Cc1cccc(OCc2csc(-c3ccc(C(F)(F)F)cc3)n2)c1,75

# System: Hamster
# Experiment: Induction of PDK4 mRNA level in hamster liver at 10 mg/kg, po after 6 hrs relative to fenofibrate
# Type: functional, Cricetinae
# Details: not given
# Outline: (§4)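 Single oral dose of 10 mpk in hamsters, with fenofibrate reference at 100 mpk. Liver PDK4 and HD mRNA measured at 6 h post-dose. Values expressed relative to fenofibrate, set as 100%.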
row,Structure (SMILES),Activity [%]
1,COC(=O)N(CC(=O)O)Cc1cccc(OCc2coc(-c3ccc(Cl)cc3)n2)c1,505
2,COC(=O)N(CC(=O)O)Cc1cccc(OCc2csc(-c3ccc(C(F)(F)F)cc3)n2)c1,308

# System: Hamster
# Experiment: Induction of hydrase mRNA level in hamster liver at 10 mg/kg, po after 6 hrs relative to fenofibrate
# Type: functional, Cricetinae
# Details: not given
# Outline: as §4
row,Structure (SMILES),Activity [%]
1,COC(=O)N(CC(=O)O)Cc1cccc(OCc2coc(-c3ccc(Cl)cc3)n2)c1,192
2,COC(=O)N(CC(=O)O)Cc1cccc(OCc2csc(-c3ccc(C(F)(F)F)cc3)n2)c1,126

# Species on record: Cricetulus griseus
# Experiment: Agonist activity at hamster PPARalpha relative to fenofibrate
# Type: functional
# Details: not given
row,Structure (SMILES),Emax [%]
1,COC(=O)N(CC(=O)O)Cc1cccc(OCc2coc(-c3ccc(Cl)cc3)n2)c1,84
2,COc1cccc(OC(=O)N(CC(=O)O)[C@@H](C)c2cccc(OCc3coc(-c4ccc(Cl)cc4)n3)c2)c1,71
3,COC(=O)N(CC(=O)O)Cc1cccc(OCc2csc(-c3ccc(C(F)(F)F)cc3)n2)c1,65

# Target: T4, Peroxisome proliferator-activated receptor gamma (Homo sapiens) (UniProt P37231)
# T4 sequence (whole entry): T3 sequence (P37231 whole entry)
# Experiment: Agonist activity against human Gal4-fussed PPARgamma by luciferase reporter gene assay relative to rosiglitazone
# Details: not given
row,Structure (SMILES),Emax [%]
1,COC(=O)N(CC(=O)O)Cc1cccc(OCc2coc(-c3ccc(C(F)(F)F)cc3)n2)c1,34
2,COC(=O)N(CC(=O)O)Cc1cccc(OCc2csc(-c3ccc(C(F)(F)F)cc3)n2)c1,73

# Results, then the compound that gave them:
row,Emax [%],Structure (SMILES)
1,54,COC(=O)N(CC(=O)O)Cc1cccc(OCc2coc(-c3ccc(F)c(Cl)c3)n2)c1
2,46,COC(=O)N(CC(=O)O)Cc1cccc(OCc2coc(-c3ccc(Cl)cc3)n2)c1
3,95,COc1cccc(OC(=O)N(CC(=O)O)[C@@H](C)c2cccc(OCc3coc(-c4ccc(Cl)cc4)n3)c2)c1
